Test results published in ChEMBL document CHEMBL4689842, “EUbOPEN Chemogenomics Library wave 1” (2021).
Several values for one entry are separate records, joined by “and”; a condition that tells them apart may be missing. Identical values can stand only once.

Tested on: Fibroblast
Experiment: Multiplex assay against human fibroblast
Assay type: toxicity, cell-based
Method in brief: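 Hoechst33342, BioTracker Green Microtubule Cytoskeleton Dye, MitoTracker Red and Annexin V Alexa Fluor 680 were added to live cells at seeding, and imaging on a CQ1 microscope at 37°C and 5% CO2 followed compound addition. Gating by CellPathfinder machine learning separated cells into Hoechst high-intensity objects or normal cells, then normal cells into healthy, pyknosed or fragmented nuclei, then pyknosed cells into mitotic or apoptotic. Per cents of healthy-nucleus cells are reported for the tubulin, mitochondrial-mass and membrane-permeability phenotypes.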

[1] = 12 h, 1 µM, compound concentration 1 uM, replicate 1
[2] = 12 h, 1 µM, compound concentration 1 uM, replicate 2
[3] = 12 h, 10 µM, compound concentration 10 uM, replicate 1
[4] = 12 h, 10 µM, compound concentration 10 uM, replicate 2
[5] = 24 h, 1 µM, compound concentration 1 uM, replicate 1
[6] = 24 h, 1 µM, compound concentration 1 uM, replicate 2
[7] = 24 h, 10 µM, compound concentration 10 uM, replicate 1
[8] = 24 h, 10 µM, compound concentration 10 uM, replicate 2
[9] = 48 h, 1 µM, compound concentration 1 uM, replicate 1
[10] = 48 h, 1 µM, compound concentration 1 uM, replicate 2
[11] = 48 h, 10 µM, compound concentration 10 uM, replicate 1
[12] = 48 h, 10 µM, compound concentration 10 uM, replicate 2

CC(=O)c1cc(-c2cc(C(=O)NC3CC3)ccc2C)c2ncccn12
Population Apoptotic (%) [1]: 68% | Population Fragmented Nuclei (%) [1]: 28% | Population Healthy Nuclei (%) [1]: 35% | Population Hoechst High Intensity Objects (%) [1]: 16% | Population Membrane Permeable-Phenotype (%) [1]: 42% | Population Mitochondria Different-Phenotype (%) [1]: 3% | Population Mitotic Cells (%) [1]: 31% | Population Normal (%) [1]: 83% | Population Pyknosed Nuclei (%) [1]: 36% | Population Tubulin-Different-Phenotype (%) [1]: 42% | Total Cell Count [1]: 96 | Population Apoptotic (%) [2]: 66% | Population Fragmented Nuclei (%) [2]: 8% | Population Healthy Nuclei (%) [2]: 85% | Population Hoechst High Intensity Objects (%) [2]: 7% | Population Membrane Permeable-Phenotype (%) [2]: 2% | Population Mitochondria Different-Phenotype (%) [2]: 7% | Population Mitotic Cells (%) [2]: 33% | Population Normal (%) [2]: 92% | Population Pyknosed Nuclei (%) [2]: 6% | Population Tubulin-Different-Phenotype (%) [2]: 19% | Total Cell Count [2]: 73 | Population Apoptotic (%) [3]: 60% | Population Fragmented Nuclei (%) [3]: 20% | Population Healthy Nuclei (%) [3]: 40% | Population Hoechst High Intensity Objects (%) [3]: 25% | Population Membrane Permeable-Phenotype (%) [3]: 30% | Population Mitochondria Different-Phenotype (%) [3]: 23% | Population Mitotic Cells (%) [3]: 39% | Population Normal (%) [3]: 75% | Population Pyknosed Nuclei (%) [3]: 39% | Population Tubulin-Different-Phenotype (%) [3]: 50% | Total Cell Count [3]: 140 | Population Fragmented Nuclei (%) [4]: 11% | Population Healthy Nuclei (%) [4]: 84% | Population Hoechst High Intensity Objects (%) [4]: 4% | Population Membrane Permeable-Phenotype (%) [4]: 3% | Population Mitochondria Different-Phenotype (%) [4]: 8% | Population Mitotic Cells (%) [4]: 40% | Population Normal (%) [4]: 95% | Population Pyknosed Nuclei (%) [4]: 5% | Population Tubulin-Different-Phenotype (%) [4]: 17% | Total Cell Count [4]: 52 | Population Apoptotic (%) [5]: 66% | Population Fragmented Nuclei (%) [5]: 25% | Population Healthy Nuclei (%) [5]: 45% | Population Hoechst High Intensity Objects (%) [5]: 15% | Population Membrane Permeable-Phenotype (%) [5]: 51% | Population Mitochondria Different-Phenotype (%) [5]: 7% | Population Mitotic Cells (%) [5]: 33% | Population Normal (%) [5]: 84% | Population Pyknosed Nuclei (%) [5]: 29% | Population Tubulin-Different-Phenotype (%) [5]: 43% | Total Cell Count [5]: 108 | Population Apoptotic (%) [6]: 0% | Population Fragmented Nuclei (%) [6]: 3% | Population Healthy Nuclei (%) [6]: 91% | Population Hoechst High Intensity Objects (%) [6]: 4% | Population Membrane Permeable-Phenotype (%) [6]: 3% | Population Mitochondria Different-Phenotype (%) [6]: 9% | Population Mitotic Cells (%) [6]: 100% | Population Normal (%) [6]: 95% | Population Pyknosed Nuclei (%) [6]: 5% | Population Tubulin-Different-Phenotype (%) [6]: 12% | Total Cell Count [6]: 70 | Population Apoptotic (%) [7]: 57% | Population Fragmented Nuclei (%) [7]: 21% | Population Healthy Nuclei (%) [7]: 47% | Population Hoechst High Intensity Objects (%) [7]: 15% | Population Membrane Permeable-Phenotype (%) [7]: 24% | Population Mitochondria Different-Phenotype (%) [7]: 9% | Population Mitotic Cells (%) [7]: 42% | Population Normal (%) [7]: 84% | Population Pyknosed Nuclei (%) [7]: 31% | Population Tubulin-Different-Phenotype (%) [7]: 65% | Total Cell Count [7]: 151 | Population Apoptotic (%) [8]: 48% | Population Fragmented Nuclei (%) [8]: 11% | Population Healthy Nuclei (%) [8]: 63% | Population Hoechst High Intensity Objects (%) [8]: 2% | Population Membrane Permeable-Phenotype (%) [8]: 8% | Population Mitochondria Different-Phenotype (%) [8]: 12% | Population Mitotic Cells (%) [8]: 51% | Population Normal (%) [8]: 97% | Population Pyknosed Nuclei (%) [8]: 24% | Population Tubulin-Different-Phenotype (%) [8]: 18% | Total Cell Count [8]: 62 | Population Apoptotic (%) [9]: 42% | Population Fragmented Nuclei (%) [9]: 40% | Population Healthy Nuclei (%) [9]: 46% | Population Hoechst High Intensity Objects (%) [9]: 10% | Population Membrane Permeable-Phenotype (%) [9]: 34% | Population Mitochondria Different-Phenotype (%) [9]: 2% | Population Mitotic Cells (%) [9]: 57% | Population Normal (%) [9]: 89% | Population Pyknosed Nuclei (%) [9]: 13% | Population Tubulin-Different-Phenotype (%) [9]: 20% | Total Cell Count [9]: 119 | Population Apoptotic (%) [10]: 33% | Population Fragmented Nuclei (%) [10]: 30% | Population Healthy Nuclei (%) [10]: 66% | Population Hoechst High Intensity Objects (%) [10]: 7% | Population Membrane Permeable-Phenotype (%) [10]: 12% | Population Mitochondria Different-Phenotype (%) [10]: 1% | Population Mitotic Cells (%) [10]: 66% | Population Normal (%) [10]: 92% | Population Pyknosed Nuclei (%) [10]: 3% | Population Tubulin-Different-Phenotype (%) [10]: 32% | Total Cell Count [10]: 101 | Population Apoptotic (%) [11]: 52% | Population Fragmented Nuclei (%) [11]: 30% | Population Healthy Nuclei (%) [11]: 51% | Population Hoechst High Intensity Objects (%) [11]: 17% | Population Membrane Permeable-Phenotype (%) [11]: 27% | Population Mitochondria Different-Phenotype (%) [11]: 6% | Population Mitotic Cells (%) [11]: 47% | Population Normal (%) [11]: 82% | Population Pyknosed Nuclei (%) [11]: 17% | Population Tubulin-Different-Phenotype (%) [11]: 45% | Total Cell Count [11]: 145 | Population Apoptotic (%) [12]: 75% | Population Fragmented Nuclei (%) [12]: 26% | Population Healthy Nuclei (%) [12]: 69% | Population Hoechst High Intensity Objects (%) [12]: 9% | Population Membrane Permeable-Phenotype (%) [12]: 16% | Population Mitochondria Different-Phenotype (%) [12]: 8% | Population Mitotic Cells (%) [12]: 25% | Population Normal (%) [12]: 90% | Population Pyknosed Nuclei (%) [12]: 4% | Population Tubulin-Different-Phenotype (%) [12]: 35% | Total Cell Count [12]: 107

COc1cc(N2CCC(N(C)C)CC2)ccc1Nc1ncc(Cl)c(Nc2ccccc2P(C)(C)=O)n1
Population Apoptotic (%) [1]: 64% | Population Fragmented Nuclei (%) [1]: 26% | Population Healthy Nuclei (%) [1]: 56% | Population Hoechst High Intensity Objects (%) [1]: 14% | Population Membrane Permeable-Phenotype (%) [1]: 8% | Population Mitochondria Different-Phenotype (%) [1]: 6% | Population Mitotic Cells (%) [1]: 35% | Population Normal (%) [1]: 85% | Population Pyknosed Nuclei (%) [1]: 16% | Population Tubulin-Different-Phenotype (%) [1]: 6% | Total Cell Count [1]: 202 | Population Apoptotic (%) [2]: 42% | Population Fragmented Nuclei (%) [2]: 52% | Population Healthy Nuclei (%) [2]: 31% | Population Hoechst High Intensity Objects (%) [2]: 24% | Population Membrane Permeable-Phenotype (%) [2]: 14% | Population Mitochondria Different-Phenotype (%) [2]: 7% | Population Mitotic Cells (%) [2]: 57% | Population Normal (%) [2]: 75% | Population Pyknosed Nuclei (%) [2]: 15% | Population Tubulin-Different-Phenotype (%) [2]: 21% | Total Cell Count [2]: 58 | Population Apoptotic (%) [3]: 73% and 69% | Population Fragmented Nuclei (%) [3]: 27% and 24% | Population Healthy Nuclei (%) [3]: 45% and 57% | Population Hoechst High Intensity Objects (%) [3]: 13% | Population Mitochondria Different-Phenotype (%) [3]: 7% and 6% | Population Mitotic Cells (%) [3]: 26% and 30% | Population Normal (%) [3]: 86% | Population Pyknosed Nuclei (%) [3]: 27% and 17% | Total Cell Count [3]: 98 and 215 | Population Apoptotic (%) [4]: 37% and 88% | Population Fragmented Nuclei (%) [4]: 45% and 26% | Population Healthy Nuclei (%) [4]: 32% | Population Hoechst High Intensity Objects (%) [4]: 39% and 16% | Population Membrane Permeable-Phenotype (%) [4]: 8% and 15% | Population Normal (%) [4]: 60% and 83% | Population Pyknosed Nuclei (%) [4]: 21% and 40% | Population Tubulin-Different-Phenotype (%) [4]: 41% and 90% | Total Cell Count [4]: 61 and 73 | Population Apoptotic (%) [5]: 96% | Population Fragmented Nuclei (%) [5]: 18% | Population Healthy Nuclei (%) [5]: 65% | Population Hoechst High Intensity Objects (%) [5]: 14% | Population Membrane Permeable-Phenotype (%) [5]: 6% | Population Mitotic Cells (%) [5]: 3% | Population Normal (%) [5]: 85% | Population Pyknosed Nuclei (%) [5]: 16% | Population Tubulin-Different-Phenotype (%) [5]: 4% | Total Cell Count [5]: 204 | Population Apoptotic (%) [6]: 57% | Population Fragmented Nuclei (%) [6]: 43% | Population Healthy Nuclei (%) [6]: 38% | Population Hoechst High Intensity Objects (%) [6]: 32% | Population Membrane Permeable-Phenotype (%) [6]: 0% | Population Mitochondria Different-Phenotype (%) [6]: 6% | Population Mitotic Cells (%) [6]: 42% | Population Normal (%) [6]: 67% | Population Pyknosed Nuclei (%) [6]: 17% | Population Tubulin-Different-Phenotype (%) [6]: 13% | Total Cell Count [6]: 58 | Population Apoptotic (%) [7]: 68% and 88% | Population Fragmented Nuclei (%) [7]: 29% and 31% | Population Healthy Nuclei (%) [7]: 50% and 54% | Population Hoechst High Intensity Objects (%) [7]: 13% | Population Mitochondria Different-Phenotype (%) [7]: 14% and 9% | Population Mitotic Cells (%) [7]: 31% and 11% | Population Normal (%) [7]: 86% | Population Pyknosed Nuclei (%) [7]: 19% and 14% | Total Cell Count [7]: 94 and 210 | Population Apoptotic (%) [8]: 66% and 92% | Population Fragmented Nuclei (%) [8]: 47% and 26% | Population Healthy Nuclei (%) [8]: 35% and 15% | Population Hoechst High Intensity Objects (%) [8]: 39% and 38% | Population Normal (%) [8]: 60% and 61% | Population Tubulin-Different-Phenotype (%) [8]: 41% and 100% | Total Cell Count [8]: 56 and 75 | Population Apoptotic (%) [11]: 87% | Population Fragmented Nuclei (%) [11]: 47% | Population Healthy Nuclei (%) [11]: 41% | Population Hoechst High Intensity Objects (%) [11]: 22% | Population Membrane Permeable-Phenotype (%) [11]: 20% | Population Mitochondria Different-Phenotype (%) [11]: 23% | Population Mitotic Cells (%) [11]: 12% | Population Normal (%) [11]: 77% | Population Pyknosed Nuclei (%) [11]: 10% | Population Tubulin-Different-Phenotype (%) [11]: 70% | Total Cell Count [11]: 94 | Population Apoptotic (%) [12]: 66% | Population Fragmented Nuclei (%) [12]: 34% | Population Healthy Nuclei (%) [12]: 61% | Population Hoechst High Intensity Objects (%) [12]: 16% | Population Membrane Permeable-Phenotype (%) [12]: 22% | Population Mitochondria Different-Phenotype (%) [12]: 9% | Population Mitotic Cells (%) [12]: 33% | Population Normal (%) [12]: 83% | Population Pyknosed Nuclei (%) [12]: 4% | Population Tubulin-Different-Phenotype (%) [12]: 56% | Total Cell Count [12]: 86
